Compound activity (PubChem BioAssay)
Hits are enriched below; roughly 1.8% of the tested compounds scored in any of these assays.
PG9 binder: binders of HIV-1 gp120 antibody PG9, primary screen, biochemical, TR-FRET; HIV-1 gp120 / PG9 antibody interaction; TR-FRET gp120-PG9 antibody binding; inhibition, % at 6.7 µM; hit rate 0.43% among 360,000; AID 624416, 2012; in the data active means inhibition above about 8.5%
TbMetRS inhib: T. brucei MetRS inhibitors, primary screen, biochemical, luminescence; inhibition, % at 11.9 µM; methionyl-tRNA synthetase (Trypanosoma brucei brucei); hit rate 0.4% among 360,000; purified T. brucei MetRS, ATP depletion, Kinase-Glo luminescence;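 active means inhibition above a per-plate cutoff of the control wells' mean inhibition plus 3 SD, cut at about 5.5% in these data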
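assay system = parasite MetRS enzyme | timing = 15 min preincubation, 2 h reaction, all 25 °C | evaluation = percent inhibition relative to median high and low control wells | medium = HEPES buffer containing pyrophosphatase, BSA, spermine, DTT | compound = single dose, 11.9 µM final nominal, 0.9% final DMSO | detection = Kinase-Glo luminescence, ATP depletion format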
NR1D1 modulator: modulators of Rev-erb alpha DNA binding, primary screen, biochemical, FITC-DNA, fluorescence polarization, uHTS. activity, % at 10 µM. Rev-erbα–FITC-DNA binding, 90 min. hit rate 0.79% among 370,000;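 active means activity above about 14%, limit read from the data; passing the limit was not always enough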
Target sequence (P20393 whole entry, looked up): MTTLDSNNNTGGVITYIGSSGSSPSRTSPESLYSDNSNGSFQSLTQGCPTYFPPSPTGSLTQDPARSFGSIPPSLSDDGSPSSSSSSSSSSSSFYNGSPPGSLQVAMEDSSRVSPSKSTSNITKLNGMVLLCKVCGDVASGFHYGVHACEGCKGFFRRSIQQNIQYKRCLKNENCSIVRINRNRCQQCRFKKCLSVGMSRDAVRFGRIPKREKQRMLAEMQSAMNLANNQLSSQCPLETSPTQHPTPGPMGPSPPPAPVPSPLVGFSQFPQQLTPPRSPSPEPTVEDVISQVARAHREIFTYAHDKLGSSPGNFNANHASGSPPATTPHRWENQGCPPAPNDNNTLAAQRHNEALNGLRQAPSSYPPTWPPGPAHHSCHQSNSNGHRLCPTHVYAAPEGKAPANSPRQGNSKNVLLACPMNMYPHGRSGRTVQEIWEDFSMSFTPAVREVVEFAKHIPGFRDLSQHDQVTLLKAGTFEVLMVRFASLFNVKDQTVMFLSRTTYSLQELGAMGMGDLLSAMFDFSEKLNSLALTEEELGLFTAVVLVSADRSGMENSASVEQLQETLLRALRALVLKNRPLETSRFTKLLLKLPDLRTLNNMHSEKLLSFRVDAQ
Rin1-Abl PPI inh: inhibitors of Rin1-Abl protein binding, primary screen, biochemical, TR-FRET. inhibition, % at 7.35 µM. AID 588664, 2011. hit rate 0.4% among 360,000; in the data active means inhibition above about 5%, passing the limit was not always enough
PG9 bind confirm: binders of anti-gp120 antibody PG9, confirmation, biochemical, TR-FRET; shares compounds with PG9 binder; TR-FRET PG9 antibody binding; inhibition, % at 6.7 µM; hit rate 90% among 1,500; in the data active means inhibition above about 9%
PGV04 counter: binders of control antibody PGV04, counter-screen for PG9 antibody binder project, biochemical, TR-FRET, distinct HIV envelope site; shares compounds with PG9 binder; TR-FRET PGV04 antibody-gp120 binding; inhibition, % at 6.7 µM; hit rate 95% among 1,500; AID 651604, 2012; in the data active means inhibition above about 9.5%
PG9 binder DR: small-molecule binders of antibody PG9, dose response, biochemical, TR-FRET, HIV-1 gp120 antibody | shares compounds with PG9 binder | IC50, µM | TR-FRET PG9 antibody-gp120 binding inhibition | 95 tested, under 10 active; in the data active means IC50 below about 10 µM
PGV04 binding DR: binders of control antibody PGV04, dose response, counter-screen for PG9 antibody binder project, biochemical, TR-FRET, distinct HIV envelope site; shares compounds with PG9 binder; TR-FRET binding to control antibody PGV04; IC50, µM; hit rate 20% among 95
PG126 binding DR: binders of control antibody PG126, dose response, counter-screen for PG9 antibody binder project, biochemical, TR-FRET, distinct HIV envelope site; TR-FRET binding to antibody PG126, counterscreen; hit rate 20% among 95; shares compounds with PG9 binder; AID 651939, 2012; IC50, µM
Numbers stand for hits. Unless noted, no stated cut-off is given here; in the data, active means IC50 below about 9 µM; inactive means the rest.

What do the screens show for `Cc1csc2c(=O)sc(NC(=O)c3ccco3)nc12`?
PG9 binder: 37.4; TbMetRS inhib: inactive; NR1D1 modulator: inactive; Rin1-Abl PPI inh: inactive; PG9 bind confirm: 48.6; PGV04 counter: 78.0

What do the screens show for `O=C(O)c1ccccc1C(=O)c1cccc2c(Br)cccc12`?
PG9 binder: 54.5; TbMetRS inhib: inactive; NR1D1 modulator: inactive; Rin1-Abl PPI inh: inactive; PG9 bind confirm: 67.6; PGV04 counter: 83.4

How did CSc1nc(Sc2ccccc2Cl)c2ccccc2n1 do in these assays?
PG9 binder: 9.1; TbMetRS inhib: inactive; NR1D1 modulator: inactive; Rin1-Abl PPI inh: inactive; PG9 bind confirm: 17; PGV04 counter: 22

Results for CC1CN(c2nc3ccccc3nc2SCC(=O)Nc2cccc(C(F)(F)F)c2)CC(C)O1 (configuration not stated) ?
PG9 binder: inactive; TbMetRS inhib: inactive; NR1D1 modulator: inactive; Rin1-Abl PPI inh: inactive

What do the screens show for `COc1cccc(-n2nnnc2SCC(=O)Nc2ccc(C(C)=O)cc2)c1`?
PG9 binder: 16.2; TbMetRS inhib: inactive; NR1D1 modulator: inactive; Rin1-Abl PPI inh: inactive; PG9 bind confirm: 24.4; PGV04 counter: 38.6

How did COC(=O)c1cc(-c2cccc(OC)c2)c2c(=O)[nH]c(=O)n(C)c2n1 do in these assays?
PG9 binder: 8.8; TbMetRS inhib: inactive; NR1D1 modulator: inactive; Rin1-Abl PPI inh: inactive; PG9 bind confirm: 18; PGV04 counter: 24

Results for O=C(NC1CCCCC1)c1nc(C2CCNCC2)oc1-c1ccccc1 ?
PG9 binder: inactive; TbMetRS inhib: inactive; NR1D1 modulator: inactive; Rin1-Abl PPI inh: inactive

How did Cc1cccc2cc(COC(=O)c3ccccc3)c(=O)[nH]c12 do in these assays?
PG9 binder: 23; TbMetRS inhib: inactive; NR1D1 modulator: inactive; Rin1-Abl PPI inh: inactive; PG9 bind confirm: 22; PGV04 counter: 38

How did COc1ccc(Cn2c(=O)[nH]c3cc(C(=O)NCc4ccc5c(c4)OCO5)ccc3c2=O)cc1 do in these assays?
PG9 binder: 9.1; TbMetRS inhib: inactive; Rin1-Abl PPI inh: inactive; PG9 bind confirm: 13.8; PGV04 counter: 17.8

What do the screens show for `Cc1ccc(C2C(C#N)=C(N)SC(N)=C2C#N)cc1`?
PG9 binder: 13.4; TbMetRS inhib: inactive; NR1D1 modulator: inactive; Rin1-Abl PPI inh: inactive; PG9 bind confirm: inactive; PGV04 counter: inactive

Results for CCN(CC)c1ccc(/C=C(/C#N)C(=O)NC(C)C)o1 ?
PG9 binder: inactive; TbMetRS inhib: inactive; NR1D1 modulator: inactive; Rin1-Abl PPI inh: inactive

What do the screens show for `CCN(CC)CCN1C(=O)C(O)=C(C(=O)c2cc3ccccc3o2)C1c1cccnc1` (configuration not stated)?
PG9 binder: 24; TbMetRS inhib: inactive; NR1D1 modulator: inactive; Rin1-Abl PPI inh: inactive; PG9 bind confirm: 36; PGV04 counter: 46

Results for CC(Oc1ccccc1F)C(=O)NNC(=O)Cc1ccc(S(=O)(=O)N2CCOCC2)s1 (configuration not stated) ?
PG9 binder: inactive; TbMetRS inhib: inactive; NR1D1 modulator: inactive; Rin1-Abl PPI inh: inactive

How did c1ccc(-c2nccc(-c3ccc(-n4cnc5ccccc54)cc3)n2)cc1 do in these assays?
PG9 binder: 15; TbMetRS inhib: inactive; NR1D1 modulator: inactive; Rin1-Abl PPI inh: inactive; PG9 bind confirm: 19; PGV04 counter: 14; PG9 binder DR: inactive; PGV04 binding DR: inactive; PG126 binding DR: inactive

What do the screens show for `O=C(C1=C(O)C(=O)N(CCN2CCOCC2)C1c1cccc(Br)c1)c1cc2ccccc2o1` (configuration not stated)?
PG9 binder: 23; TbMetRS inhib: inactive; NR1D1 modulator: inactive; Rin1-Abl PPI inh: inactive; PG9 bind confirm: 34; PGV04 counter: 43

How did COc1ccc(-c2nc(NC(=O)c3n[nH]c(=O)c4ccccc34)sc2C)cc1 do in these assays?
PG9 binder: inactive; TbMetRS inhib: inactive; NR1D1 modulator: inactive; Rin1-Abl PPI inh: inactive

What do the screens show for `CCOC(=O)CSc1nc2cc3c(cc2cc1CC)OCCO3`?
PG9 binder: inactive; TbMetRS inhib: inactive; NR1D1 modulator: inactive; Rin1-Abl PPI inh: inactive

What do the screens show for `O=c1c2ccccc2ncn1-c1cccc(Cl)c1`?
PG9 binder: inactive; TbMetRS inhib: inactive; NR1D1 modulator: inactive; Rin1-Abl PPI inh: inactive

Results for Cc1cc(NS(=O)(=O)c2ccc(NC(=O)CSc3nnc(-c4ccccn4)n3Cc3ccco3)cc2)nc(C)n1 ?
NR1D1 modulator: inactive

What do the screens show for `CC(C)C(=O)OCC(=O)NCc1ccccc1Cl`?
PG9 binder: inactive; TbMetRS inhib: inactive; NR1D1 modulator: inactive; Rin1-Abl PPI inh: inactive

What do the screens show for `Cc1nn(CCc2nn[nH]n2)c2nc(-c3ccc(Br)cc3)cc(C(F)(F)F)c12`?
PG9 binder: 19; TbMetRS inhib: inactive; NR1D1 modulator: inactive; Rin1-Abl PPI inh: inactive; PG9 bind confirm: 27; PGV04 counter: 37

What do the screens show for `Cc1noc(C)c1COc1cccc(C(=O)N(C)Cc2nc3ccccc3c(=O)[nH]2)c1`?
PG9 binder: inactive; TbMetRS inhib: inactive; NR1D1 modulator: inactive; Rin1-Abl PPI inh: inactive

What do the screens show for `CCN(CC)CCNC(=O)c1cc(-c2ccc(Br)s2)nc2ccccc12`?
PG9 binder: 15; TbMetRS inhib: inactive; NR1D1 modulator: inactive; Rin1-Abl PPI inh: inactive; PG9 bind confirm: 26; PGV04 counter: 50

How did COc1ccc(/C(O)=C2/C(=O)C(=O)N(CCCN(C)C)C2c2ccc(Cl)cc2)cc1OC (configuration not stated) do in these assays?
PG9 binder: 13.0; TbMetRS inhib: inactive; NR1D1 modulator: inactive; Rin1-Abl PPI inh: inactive; PG9 bind confirm: 23.5; PGV04 counter: 29.6

How did Cc1ccccc1NC(=O)[C@@H]1CCCN1S(=O)(=O)c1cccc2cccnc12 do in these assays?
NR1D1 modulator: inactive

What do the screens show for `Cc1csc2c(=O)sc(NC(=O)c3cccs3)nc12`?
PG9 binder: 63.7; TbMetRS inhib: inactive; NR1D1 modulator: inactive; Rin1-Abl PPI inh: inactive; PG9 bind confirm: 65.8; PGV04 counter: 87.8

What do the screens show for `CCCNC(=O)c1ccc(N2CCC3(CC2)CC(c2ccccc2)=NO3)c(NC(=O)c2ccco2)c1`?
PG9 binder: inactive; TbMetRS inhib: inactive; NR1D1 modulator: inactive; Rin1-Abl PPI inh: inactive
